# Arrestin-AP2 inh – human beta-arrestin and AP2 interaction inhibition; FITC-arrestin peptide / GST-AP2 beads, flow cytometry; AP2 beta2 appendage carries R879A mutation; inhibition, % at 10 µM; 0.31% of 340,000 active; AID 504490;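 active = inhibition above a set limit, near 3 SD of compounds lacking own fluorescence, cut at about 54% in these data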
#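 System: GST-tagged AP2 beta2-adaptin appendage (R879A) on 4 µm glutathione beads / Reagent: FITC-arrestin peptide, 50 nM / Detection: HyperCyt-sampled flow cytometry, FL1 channel, ex 488/em 535 nm / Timing: 12 min plus 1 h, RT / Buffer or medium: PBS plus Tween 20 (0.05%) and BSA (0.1%)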
# PolyA inhibitor – yeast polyadenylation inhibition. S. cerevisiae SKY197-pL101 polyadenylation reporter, beta-gal luminescence; efflux-impaired pdr1/pdr3 knockout yeast; score 100 = 6 SD above DMSO. activity score, % at 12 µM. 0.02% of 300,000 active. AID 1875;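 active = lowest replicate activity score at least 50, where 100 means six control SD above control mean; inconclusive = lowest score under 50 but half or more replicates reach 50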;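 note: yeast exposed to compound for 9 h at 30 °C; higher score means more reporter readthrough which indicates perturbed polyadenylation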
# ALR inh – blocks human ALR sulfhydryl oxidase activity; inhibition, % (test concentration not listed); purified ALR, DTT oxidation, H2O2 HRP-luminol luminescence; 3.8% of 290,000 active; P55789;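 active = mean replicate inhibition above about 79%, with every replicate also reaching it, limit read from the data; inconclusive = only one of the two criteria met; inactive = mean below limit and not every replicate reaching it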
# NLRP3 yeast inh – blocks the NALP3 inflammasome reconstituted in yeast; Yeast reconstituted NLRP3/ASC/caspase-1, beta-gal luminescence, 24 h; inhibition, % at 10 µM; 0.39% of 330,000 active;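 active = inhibition of 50% or more; inactive = inhibition below 50%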
# DSG3 Ab inh – human desmoglein-3 autoantibody binding inhibition. binding (percent of control), % at 10 µM. AID 588358. P32926. DSG3-coupled beads, scFv-anti-DSG3-GFP binding, flow cytometry; active compounds read low. 0.48% of 310,000 active;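 active = binding more than 3 SD below its plate's average and above zero; inconclusive = below that plate limit but binding exactly zero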;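 note: hits lower antibody fragment binding to DSG3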
# NALP1 yeast inh – inhibitors of NALP1 inflammasome in yeast | S. cerevisiae NALP1/ASC/caspase-1 growth, X-gal OD620, 72 h | inhibition, % at 10 µM | 0.61% of 280,000 active | AID 2071; in the data active = inhibition mostly above about 24%, no sharp cut-off; inactive = mostly below about 32%
# Hits are given with their value; i = inactive; ? = inconclusive; nt = no result given; ! = not confirmed by another sample. This is a sample that favours compounds with a hit; in the whole collection about 4.6% have one here.
SMILES,Arrestin-AP2 inh,PolyA inhibitor,ALR inh,NLRP3 yeast inh,DSG3 Ab inh,NALP1 yeast inh
Cc1ccc(S(=O)(=O)N2C[C@H]3C(=O)C[C@@H](c4ccc(Cl)cc4)N(S(=O)(=O)c4ccccc4C)[C@H]3C[C@H]2c2ccc(Cl)cc2)cc1,nt,nt,nt,nt,i,nt
N#Cc1ccc(CN(Nc2ccccc2)c2ccccc2)cc1,nt,nt,nt,nt,i,nt
CSc1ncccc1C(=O)OCC(=O)c1[nH]c(C)c(C(C)=O)c1C,i,nt,i,i,i,nt
Cc1ccc(NC(=O)Cn2c(=O)c3cccn3c3ccccc32)c(Cl)c1,i,i,i,i,32,i
CCn1nc(C(=O)OCC(=O)N(CCC#N)c2ccccc2)c2ccccc2c1=O,i,nt,i,i,i,nt
CCOc1ccc(N2CC(C(=O)Nc3ccncc3)CC2=O)cc1 (stereo unspecified),i,i,nt,i,54,i
Cc1cccc(N=C(NO)c2nonc2N)c1,i,i,88.8,i,i,i
O=C(O)c1cnc(-c2ccccc2)nc1Sc1ccccc1,i,i,i,i,nt,i
C=CCc1c(C)nc(SCC(N)=O)[nH]c1=O,i,i,i,i,i,i
O=C(O)c1cnc(-c2ccccc2)nc1Sc1cccc(Cl)c1,i,i,96,i,nt,i
O=C(CSc1c2c(nc3cc(Cl)ccc13)CCCC2)NCc1ccco1,i,i,nt,i,nt,i
CN(C=O)c1ccc(CSc2ccccc2)cc1,i,nt,nt,nt,i,nt
O=C(NCCN1CCN(c2ccccc2F)CC1)C1CCCN(S(=O)(=O)c2cnc[nH]2)C1 (stereo unspecified),i,?,88,i,i,i
Nc1c(Cl)ncnc1NCc1cccnc1,i,i,i,i,i,i
CC1(C)CC(=O)C2=C(C1)Nc1ccccc1NC2c1nc2ccccc2[nH]1 (stereo unspecified),i,i,97.8,i,i,39.4
O=C(NC1CCCC1)c1cccc(S(=O)(=O)N2CCCC2)c1,i,nt,i,i,i,nt
COc1ccc(NC(=O)CN(C)CC(=O)Nc2ccc(N3CCOCC3)cc2)c([N+](=O)[O-])c1,i,i,nt,i,67,i
COC(=O)c1cc(NC2c3ccccc3C(=O)N2Cc2ccco2)cc(C(=O)OC)c1 (stereo unspecified),i,nt,i,i,i,i
CC(C)CC1Nc2ncnc(N3CCN(c4ccccc4)CC3)c2N(Cc2ccccc2)C1=O (stereo unspecified),i,84,i,i,i,nt
COc1cc(C(=O)NC(=S)NNC(=O)c2cnccn2)cc(OC)c1OC,i,i,95.9,i,i,i
CC1CN(C(=O)Nc2ccc3snnc3c2)c2ccccc21 (stereo unspecified),i,i,94,i,i,i
Nc1cc(=O)[nH]c(SCC(=O)Nc2cccc(Cl)c2)n1,i,i,i,i,i,i
COc1ccc(CNC(=O)c2cc3cccc(O)c3oc2=N)cc1,i,i,i,i,i,i
COc1ccc(S(=O)(=O)NCCSCc2ccco2)cc1,i,i,i,i,i,34
S=C(NCCc1ccccc1)NC1CCC(NC(=S)NCCc2ccccc2)CC1 (stereo unspecified),i,i,i,i,71,i
SMILES,Arrestin-AP2 inh,PolyA inhibitor,ALR inh,NLRP3 yeast inh,DSG3 Ab inh,NALP1 yeast inh
O=C(CSC1=NC(=O)C(Cc2ccccc2)C(=O)N1)Nc1ncccn1 (stereo unspecified),nt,i,nt,i,nt,i
O=C(CCc1ccncc1)N1CCCC(Nc2ccc(F)c(F)c2)C1 (stereo unspecified),i,i,94.9,i,i,i
Cc1ccccc1CSc1nsc(N)n1,i,i,i,i,i,i
CCCNc1nc(-c2ccccc2)c(C(=O)OCC)cc1C#N,i,i,i,i,i,i
NC(=S)Nc1nc2ccccc2s1,i,i,93.8,i,i,i
CCOc1cc(C2C(C#N)=C(N)Oc3n[nH]c(-c4ccccc4)c32)ccc1O (stereo unspecified),i,i,97,i,i,i
COc1cc(Cl)nn(-c2ccccc2)c1=O,i,i,i,i,i,i
COc1cc(/C=N/NC(=O)c2ccc3c(c2)OCCO3)cc(Cl)c1O,i,i,94.2,i,nt,i
CN(C)c1ccc(/C=N/NC(=O)c2cccc(N3CCCC3=O)c2)cc1,i,?,87,i,i,i
NS(=O)(=O)c1ccc(NC(=S)NC(=O)c2ccco2)cc1,i,i,i,i,i,41!
COc1ccc(-c2nnc3sc(CN4C(=O)c5ccccc5C4=O)nn23)cc1,i,i,i,i,i,i
O=C1CCCC2=C1C(c1ccc(O)c(O)c1)c1c(ccc3ncccc13)N2 (stereo unspecified),i,i,100,i,i,i
Cn1c(=O)[nH]c(=O)c2c1nc(NCCO)n2CCOc1ccccc1,i,i,i,i,i,i
CN(C)c1ccc(NC(=O)Cn2ncn3c(cc4ccccc43)c2=O)cc1,i,i,i,i,i,i
O=c1[nH]c(N/N=C/c2ccc(O)cc2)nc2ccccc12,i,i,95,i,nt,i
Cn1c(SCC(=O)c2ccccc2)ncc(C(=O)Nc2ccccc2)c1=O,i,i,98,i,i,nt
CCCOc1ccc(NC(=O)CC2C(=O)Nc3ccccc3N2CC(=O)N2CCCC2)cc1 (stereo unspecified),i,nt,i,i,i,nt
O=C(CSc1nc(-c2ccc(F)cc2)cs1)Nc1ccccn1,i,i,i,i,44,i
CC[C@@H](C)[C@H](NC(=O)Cc1c(C)c2cc3c(C)coc3c(C)c2oc1=O)C(=O)O,i,i,98,i,i,i
CC(=O)Nc1ccc(N(C(=O)c2ccco2)C(C(=O)NC2CCCCC2)c2ccccc2)cc1 (stereo unspecified),i,i,nt,i,i,i
CCc1c(O)nc(SCc2nc3ccccc3c(=O)[nH]2)[nH]c1=O,i,i,98,i,i,i
O=[N+]([O-])c1ccc(C(O)CN2CCN(c3ccccc3)CC2)cc1 (stereo unspecified),i,i,i,i,i,i
CCC(=O)c1ccc(NC(C)=O)cc1O,i,i,i,i,nt,i
CC1(C)CC(=O)C2=C(C1)Nc1cc3c(cc1C2c1ccc2c(c1)OCO2)OCO3 (stereo unspecified),i,i,i,i,i,i
CC(NC(=O)c1ccc(OC2CCN(Cc3ccccn3)CC2)cc1)c1nccs1 (stereo unspecified),i,i,i,i,i,i
SMILES,Arrestin-AP2 inh,PolyA inhibitor,ALR inh,NLRP3 yeast inh,DSG3 Ab inh,NALP1 yeast inh
N=C1C(c2nc3ccccc3s2)=C(O)CN1NC(=O)c1ccco1,i,i,i,i,76,i
CN1CCN(/N=C/c2ccc(N(c3ccccc3)c3ccccc3)cc2)CC1,i,i,96,i,nt,i
COc1ccc(NC(=S)N(CCCN2CCCC2)Cc2cccs2)cc1,i,i,i,i,i,i
Cc1cc(NC(=O)CSc2sc3c(O)cc(=O)[nH]c3c2C#N)ccc1Br,i,i,99,i,nt,i
COc1ccc(-c2csc(NC(=O)CSc3nc(C)nc4sc(C(=O)O)c(C)c34)n2)cc1,i,i,99,i,i,i
CC(=O)Nc1ccc(NC(=S)NC(=O)C2CCCC2)cc1,i,i,i,i,i,32
CC(C)NC(=S)N/N=C/c1c[nH]c2ccccc12,i,i,i,i,i,i

# Screening results from PubChem.
